The record followed here is ChEMBL document CHEMBL4613300, “Pharmacophore-Based Virtual Screening for Identification of Negative Modulators of GLI1 as Potential Anticancer Agents” (ACS Med Chem Lett, 2020).

Each structure is given as a SMILES string. Calls of active or inactive are those of the source. The calls are words filed in the database; no cut-off is given here.

One assay addresses T1, Zinc finger protein GLI1 (Mus musculus) (UniProt P47806).
T1 sequence (whole entry): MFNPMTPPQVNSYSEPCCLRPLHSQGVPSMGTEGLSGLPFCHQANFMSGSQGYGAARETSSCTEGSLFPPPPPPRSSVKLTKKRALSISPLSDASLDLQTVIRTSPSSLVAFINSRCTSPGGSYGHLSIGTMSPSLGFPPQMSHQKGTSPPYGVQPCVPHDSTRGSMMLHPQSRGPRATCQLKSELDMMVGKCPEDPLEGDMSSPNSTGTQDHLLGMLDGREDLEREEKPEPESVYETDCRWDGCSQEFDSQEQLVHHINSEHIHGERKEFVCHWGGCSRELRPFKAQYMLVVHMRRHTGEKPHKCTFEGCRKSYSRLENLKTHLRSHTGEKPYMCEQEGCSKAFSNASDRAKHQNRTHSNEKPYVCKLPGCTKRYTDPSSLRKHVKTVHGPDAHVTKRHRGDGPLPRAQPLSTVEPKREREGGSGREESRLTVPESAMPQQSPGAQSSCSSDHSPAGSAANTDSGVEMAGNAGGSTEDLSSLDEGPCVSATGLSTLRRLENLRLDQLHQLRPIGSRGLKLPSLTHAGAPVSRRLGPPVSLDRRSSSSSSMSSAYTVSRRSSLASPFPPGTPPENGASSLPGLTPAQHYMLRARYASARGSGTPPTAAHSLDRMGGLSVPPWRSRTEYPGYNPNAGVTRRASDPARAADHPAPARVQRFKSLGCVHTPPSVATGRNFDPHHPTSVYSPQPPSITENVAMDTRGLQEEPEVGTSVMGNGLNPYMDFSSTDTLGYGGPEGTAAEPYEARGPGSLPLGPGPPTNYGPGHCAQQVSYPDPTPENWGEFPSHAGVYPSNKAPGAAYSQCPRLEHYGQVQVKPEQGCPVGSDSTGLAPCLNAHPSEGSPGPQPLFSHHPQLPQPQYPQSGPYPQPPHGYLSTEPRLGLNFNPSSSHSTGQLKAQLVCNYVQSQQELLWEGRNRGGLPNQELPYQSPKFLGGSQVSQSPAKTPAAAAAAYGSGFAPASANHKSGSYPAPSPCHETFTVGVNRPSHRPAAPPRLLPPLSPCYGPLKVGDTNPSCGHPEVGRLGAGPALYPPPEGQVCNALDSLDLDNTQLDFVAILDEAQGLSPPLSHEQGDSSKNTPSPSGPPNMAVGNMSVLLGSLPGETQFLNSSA
As to the kind of experiment: Inhibition of GLI1 transcriptional activity in HH-responsive mouse NIH3T3 cells assessed as reduction in SAG-induced luciferase activity at 5 uM incubated for 48 hrs by luciferase reporter gene assay relative to control. In kind it is cell-based.
Settings: not given
The method in brief: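 HH-responsive NIH3T3 cells carrying a GLI-dependent firefly luciferase reporter with renilla control, treated 48 h with 100 nM SAG plus compound (5 μM). Firefly/renilla ratio normalised to SAG-only cells set at 100%, reported as percent inhibition.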
For orientation: inhibition means the relative decrease from the control value, in per cent. For `CCOC(=O)c1c(-c2ccccc2)csc1NC(NC(C)=O)C(Cl)(Cl)Cl` (stereo not given), the inhibition was 38%.
Take `Cc1cc(C(F)F)n2ncc(C(=O)NC3CC(C)(C)Oc4ccccc43)c2n1` (stereo not given): the inhibition was determined as 0%.
Still for that read-out and setting: with `CCOC(=O)c1c(-c2ccccc2)csc1NC(NC(=O)c1ccc([N+](=O)[O-])cc1)C(Cl)(Cl)Cl` (stereo not given) the figure was 74%.
For the molecule `CCOC(=O)c1c(-c2ccccc2)csc1NC(NC(=O)c1ccc(Br)cc1)C(Cl)(Cl)Cl` (stereo not given), the inhibition amounted to 78%.
Regarding `CCOC(=O)c1c(-c2ccccc2)csc1NC(NC(=O)c1cccc(Cl)c1)C(Cl)(Cl)Cl` (stereo not given), the inhibition came out at 81%.

The next assay deals with Daoy. As to the kind of experiment: Antiproliferative activity against human DaOY cells assessed as reduction in cell viability incubated for 72 hrs by trypan blue or crystal violet staining based assay. In kind it is functional. Particulars: Homo sapiens, Daoy, 72 h; read-out: IC50.
As a reminder, the IC50 is the midpoint of a concentration-inhibition curve. Turning to `CCOC(=O)c1c(-c2ccccc2)csc1NC(NC(C)=O)C(Cl)(Cl)Cl` (stereo not given), the IC50 is 2.8 µM.
The same measure, in the same setting: with `CCOC(=O)c1c(-c2ccccc2)csc1NC(NC(=O)c1ccc([N+](=O)[O-])cc1)C(Cl)(Cl)Cl` (stereo not given) the figure was 3.1 µM; with `CCOC(=O)c1c(-c2ccccc2)csc1NC(NC(=O)c1ccc(Br)cc1)C(Cl)(Cl)Cl` (stereo not given), 3.4 µM; with `CCOC(=O)c1c(-c2ccccc2)csc1NC(NC(=O)c1cccc(Cl)c1)C(Cl)(Cl)Cl` (stereo not given), 5.5 µM.

The same assay, now with this note: daoy.
For `Cc1cc(C(F)F)n2ncc(C(=O)NC3CC(C)(C)Oc4ccccc43)c2n1` (stereo not given), the IC50 result is “Not Active”.

The next assay deals with A-375. As to the kind of experiment: Antiproliferative activity against human A375 cells assessed as reduction in cell viability incubated for 72 hrs by trypan blue or crystal violet staining based assay. In kind it is functional. The following applies: Homo sapiens, A-375, 72 h; read-out: IC50.
On to `CCOC(=O)c1c(-c2ccccc2)csc1NC(NC(C)=O)C(Cl)(Cl)Cl` (stereo not given), for which the 50% inhibitory concentration (IC50) was 5.1 µM.
On the same count and under the same terms, with `CCOC(=O)c1c(-c2ccccc2)csc1NC(NC(=O)c1ccc([N+](=O)[O-])cc1)C(Cl)(Cl)Cl` (stereo not given) the figure was 5.2 µM.
For the molecule `CCOC(=O)c1c(-c2ccccc2)csc1NC(NC(=O)c1ccc(Br)cc1)C(Cl)(Cl)Cl` (stereo not given), the IC50 was determined as 2 µM.
Same read-out and setting: to `CCOC(=O)c1c(-c2ccccc2)csc1NC(NC(=O)c1cccc(Cl)c1)C(Cl)(Cl)Cl` (stereo not given) belongs 6.1 µM.

Still in this assay, the particulars now being: a-375.
As for `Cc1cc(C(F)F)n2ncc(C(=O)NC3CC(C)(C)Oc4ccccc43)c2n1` (stereo not given), the IC50 entry is listed as “Not Active”.

The target of another assay is T1, Zinc finger protein GLI1 (Mus musculus). As to the kind of experiment: Inhibition of GLI1 transcriptional activity in HH-responsive mouse NIH3T3 cells assessed as reduction in GLI1 protein expression at 5 uM incubated for 48 hrs in presence of SAG by Western blot analysis. In kind it is cell-based.
Settings: not given
The method in brief: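 Murine NIH3T3 cells given 100 nM SAG plus compound (5 μM) or DMSO for 48 h. Endogenous GLI1 protein measured by Western blot with HSP90 as loading control, band quantified against SAG-treated cells.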
Background: Immunoblotting shows a protein as a band on a membrane.
On to `CCOC(=O)c1c(-c2ccccc2)csc1NC(NC(C)=O)C(Cl)(Cl)Cl` (stereo not given), for which the inhibition entry was “inactive”.
Same read-out and setting: with `Cc1cc(C(F)F)n2ncc(C(=O)NC3CC(C)(C)Oc4ccccc43)c2n1` (stereo not given) the entry was “inactive”; with `CCOC(=O)c1c(-c2ccccc2)csc1NC(NC(=O)c1ccc([N+](=O)[O-])cc1)C(Cl)(Cl)Cl` (stereo not given), “Active”.
Still for that read-out and setting: with `CCOC(=O)c1c(-c2ccccc2)csc1NC(NC(=O)c1ccc(Br)cc1)C(Cl)(Cl)Cl` (stereo not given) the entry was “Active”; with `CCOC(=O)c1c(-c2ccccc2)csc1NC(NC(=O)c1cccc(Cl)c1)C(Cl)(Cl)Cl` (stereo not given), “Active”.
